Measurements published in PMC3059893 (Biochemistry, 2011).
Read-outs that look alike come from different tables or passages of the source. Peptide text beside a SMILES is read from it. * marks the point of attachment. Dansyl = CN(C)c1cccc2c(S(=O)(=O)*)cccc12

How the values were obtained:
Tiam1 PDZ L915F/L920V [1] = assay: Fluorescence anisotropy binding and double-mutant cycle, Tiam1 PDZ mutant; details: for ΔΔΔGint (pair-wise coupling free energy): double-mutant cycle L915/L920 (S0 pocket); for Σ singles: sum of ΔΔGb of single mutants L915F and L920V; for ΔΔGb: ΔGb(mutant) − ΔGb(wild-type), L915F/L920V
How it was run: (§1)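 Wild-type, single- and double-mutant Tiam1 PDZ (E. coli-expressed, tag-cleaved) were each titrated into 1 μM dansylated peptide at 25 °C. Anisotropy read at ex 340/em 550 nm; Kd from hyperbolic fit, ≥3 independent runs. ΔG = RT ln Kd at 298.15 K. Coupling energy ΔΔΔGint = (ΔGWT − ΔGM1) − (ΔGM2 − ΔGDM), with errors propagated by standard methods.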

Tiam1 PDZ L915F/L920V [2] = biological target: Tiam1 PDZ L915F/L920V (Mus musculus, UniProt Q60610, L915F/L920V, species not given); assay: as above; details: Tiam1 PDZ L915F/L920V; for Kd: fluorescence anisotropy, 25 °C
Tiam1 PDZ L915F/L920V (Mus musculus, UniProt Q60610, L915F/L920V, species not given), sequence (Q60610 2-1591 L915F/L920V): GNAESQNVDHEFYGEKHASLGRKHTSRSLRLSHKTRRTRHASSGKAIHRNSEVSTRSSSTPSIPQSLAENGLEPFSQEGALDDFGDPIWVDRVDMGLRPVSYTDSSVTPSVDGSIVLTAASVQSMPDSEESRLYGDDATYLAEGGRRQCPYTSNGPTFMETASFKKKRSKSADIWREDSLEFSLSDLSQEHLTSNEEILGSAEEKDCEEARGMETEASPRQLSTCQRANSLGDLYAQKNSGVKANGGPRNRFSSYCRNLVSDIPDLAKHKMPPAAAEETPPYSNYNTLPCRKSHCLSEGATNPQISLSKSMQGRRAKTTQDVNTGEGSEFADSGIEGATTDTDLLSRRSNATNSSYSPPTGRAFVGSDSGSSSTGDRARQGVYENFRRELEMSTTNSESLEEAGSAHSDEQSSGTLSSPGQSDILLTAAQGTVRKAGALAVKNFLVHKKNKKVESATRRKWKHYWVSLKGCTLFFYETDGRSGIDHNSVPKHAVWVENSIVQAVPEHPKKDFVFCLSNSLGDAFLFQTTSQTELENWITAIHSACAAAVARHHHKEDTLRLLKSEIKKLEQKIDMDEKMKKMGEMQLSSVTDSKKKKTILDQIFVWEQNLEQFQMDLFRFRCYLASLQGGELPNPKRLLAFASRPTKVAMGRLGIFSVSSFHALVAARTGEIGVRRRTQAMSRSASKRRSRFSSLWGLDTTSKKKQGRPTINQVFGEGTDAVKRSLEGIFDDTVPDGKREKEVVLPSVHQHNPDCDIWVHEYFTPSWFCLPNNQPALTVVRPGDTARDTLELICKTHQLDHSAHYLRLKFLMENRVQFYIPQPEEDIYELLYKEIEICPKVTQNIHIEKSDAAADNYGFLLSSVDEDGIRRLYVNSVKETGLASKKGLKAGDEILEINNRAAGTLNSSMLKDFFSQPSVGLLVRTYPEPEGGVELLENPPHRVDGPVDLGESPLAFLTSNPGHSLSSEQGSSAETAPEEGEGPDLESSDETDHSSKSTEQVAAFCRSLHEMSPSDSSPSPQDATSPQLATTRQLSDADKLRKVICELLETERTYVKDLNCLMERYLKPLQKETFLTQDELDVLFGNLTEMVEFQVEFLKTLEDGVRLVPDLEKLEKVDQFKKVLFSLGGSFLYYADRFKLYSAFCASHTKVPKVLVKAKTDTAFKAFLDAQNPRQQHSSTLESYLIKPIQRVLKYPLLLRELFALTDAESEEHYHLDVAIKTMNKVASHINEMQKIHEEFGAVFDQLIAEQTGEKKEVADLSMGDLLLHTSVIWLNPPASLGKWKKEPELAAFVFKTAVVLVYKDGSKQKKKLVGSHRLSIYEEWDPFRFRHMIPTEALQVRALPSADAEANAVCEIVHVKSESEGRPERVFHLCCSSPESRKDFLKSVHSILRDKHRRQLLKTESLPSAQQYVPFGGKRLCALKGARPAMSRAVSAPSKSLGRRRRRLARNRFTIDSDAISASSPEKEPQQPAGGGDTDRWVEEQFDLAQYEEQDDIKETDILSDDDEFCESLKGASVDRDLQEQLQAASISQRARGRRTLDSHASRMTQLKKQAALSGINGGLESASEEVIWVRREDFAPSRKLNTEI
How it was run: as §1

Tiam1 PDZ L911M/K912E [3] = biological target: Tiam1 PDZ L911M/K912E (Mus musculus, UniProt Q60610, L911M/K912E, species not given); assay: as above; details: Tiam1 PDZ L911M/K912E; for Kd: fluorescence anisotropy, 25 °C
Tiam1 PDZ L911M/K912E (Mus musculus, UniProt Q60610, L911M/K912E, species not given), sequence (Q60610 2-1591 L911M/K912E): as the sequence (Q60610 2-1591 L915F/L920V) above, with L910M, K911E, F914L, V919L counted along it
How it was run: as §1

Tiam1 PDZ L911M/K912E [4] = assay: as above; details: for ΔΔΔGint (pair-wise coupling free energy): double-mutant cycle L911/K912 (S-2 pocket); for Σ singles: sum of ΔΔGb of single mutants L911M and K912E; for ΔΔGb: ΔGb(mutant) − ΔGb(wild-type), L911M/K912E
How it was run: as §1

[5] = biological target: Tiam1 PDZ QM (L911M/K912E/L915F/L920V) (Homo sapiens, UniProt Q13009, K912E/L911M/L915F/L920V); assay: Fluorescence anisotropy binding, Tiam1 PDZ quadruple mutant; details: for ΔGb: Tiam1 PDZ QM
Tiam1 PDZ QM (L911M/K912E/L915F/L920V) (Homo sapiens, UniProt Q13009, K912E/L911M/L915F/L920V), sequence (Q13009 841-930 L911M/K912E/L915F/L920V limits assumed): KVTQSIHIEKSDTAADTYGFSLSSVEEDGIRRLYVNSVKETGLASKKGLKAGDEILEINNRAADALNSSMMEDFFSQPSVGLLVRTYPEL
How it was run: (§2)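 Purified PDZ domains were titrated from a 1.5 mM stock into 1 μM N-terminally dansylated peptide at 25 °C in a stirred cuvette. Proteins were expressed in E. coli BL21(DE3), purified by Ni-chelate and size-exclusion chromatography, and His6-tag cleaved by TEV; Tiam2 is mouse residues 809–994; mutants made by site-directed mutagenesis. Anisotropy ex 340/em 550 nm, buffer-blank corrected. Kd from hyperbolic fit, mean of ≥3 independent runs; ΔG = RT ln Kd (298.15 K).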

[6] = test system: Tiam1 PDZ QM (L911M/K912E/L915F/L920V); assay: as above; details: for ΔΔGb: ΔGb(mutant) − ΔGb(wild-type), QM
How it was run: as §2

Tiam1 PDZ L915F = Tiam1 PDZ L915F (Homo sapiens, UniProt Q13009, L915F); assay: Fluorescence anisotropy binding, Tiam1 PDZ mutant; details: for ΔΔGb: ΔGb(mutant) − ΔGb(wild-type), L915F
Tiam1 PDZ L915F, sequence (Q13009 841-930 L915F limits assumed): as the sequence (Q13009 841-930 L911M/K912E/L915F/L920V limits assumed) above, with M71L, E72K, V80L counted along it
How it was run: as §2

[7] = biological target: Tiam1 PDZ domain (wild-type) (Homo sapiens, UniProt Q13009); assay: Equilibrium fluorescence anisotropy binding of dansylated peptides
Tiam1 PDZ domain (wild-type), sequence (Q13009 841-930 limits assumed): as the sequence (Q13009 841-930 L911M/K912E/L915F/L920V limits assumed) above, with M71L, E72K, F75L, V80L counted along it
How it was run: as §2

Tiam2 PDZ domain = biological target: T1, Tiam2 PDZ domain (Mus musculus, UniProt Q6ZPF3); assay: as above
T1 sequence (Q6ZPF3 908-997 limits assumed): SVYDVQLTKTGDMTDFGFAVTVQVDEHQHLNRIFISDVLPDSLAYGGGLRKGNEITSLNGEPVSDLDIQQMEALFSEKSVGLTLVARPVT
How it was run: as §2

Tiam1 PDZ L920V = Tiam1 PDZ L920V (Homo sapiens, UniProt Q13009, L920V); assay: Fluorescence anisotropy binding, Tiam1 PDZ mutant; details: for ΔΔGb: ΔGb(mutant) − ΔGb(wild-type)
Tiam1 PDZ L920V, sequence (Q13009 841-930 L920V limits assumed): as the sequence (Q13009 841-930 L911M/K912E/L915F/L920V limits assumed) above, with M71L, E72K, F75L counted along it
How it was run: as §2

Tiam1 PDZ K912E = Tiam1 PDZ K912E (Homo sapiens, UniProt Q13009, K912E); assay: Fluorescence anisotropy binding, Tiam1 PDZ mutant; details: for ΔΔGb: ΔGb(mutant) − ΔGb(wild-type), K912E
Tiam1 PDZ K912E, sequence (Q13009 841-930 K912E limits assumed): as the sequence (Q13009 841-930 L911M/K912E/L915F/L920V limits assumed) above, with M71L, F75L, V80L counted along it
How it was run: as §2

Tiam1 PDZ L911M = Tiam1 PDZ L911M (Homo sapiens, UniProt Q13009, L911M); assay: Fluorescence anisotropy binding, Tiam1 PDZ mutant; details: for ΔΔGb: ΔGb(mutant) − ΔGb(wild-type), L911M
Tiam1 PDZ L911M, sequence (Q13009 841-930 L911M limits assumed): as the sequence (Q13009 841-930 L911M/K912E/L915F/L920V limits assumed) above, with E72K, F75L, V80L counted along it
How it was run: as §2

Compound | ΔΔΔGint (pair-wise coupling free energy) (Tiam1 PDZ L915F/L920V [1]) | Σ singles (Tiam1 PDZ L915F/L920V [1]) | ΔGb (Tiam1 PDZ L915F/L920V [2]) | Kd (Tiam1 PDZ L915F/L920V [2]) | ΔGb (Tiam1 PDZ L911M/K912E [3]) | Kd (Tiam1 PDZ L911M/K912E [3]) | ΔΔΔGint (pair-wise coupling free energy) (Tiam1 PDZ L911M/K912E [4]) | Σ singles (Tiam1 PDZ L911M/K912E [4]) | ΔΔGb (Tiam1 PDZ L911M/K912E [4]) | Kd [5] | ΔGb [5] | fold higher Kd than Tiam2 PDZ domain ([6]; QM vs Tiam2 PDZ) | ΔΔGb [6] | Kd (Tiam1 PDZ L915F) | ΔGb (Tiam1 PDZ L915F; Tiam1 PDZ L915F) | ΔΔGb (Tiam1 PDZ L915F) | Kd (Tiam2 PDZ domain) | Kd (Tiam1 PDZ L920V) | ΔGb (Tiam1 PDZ L920V; Tiam1 PDZ L920V) | ΔΔGb (Tiam1 PDZ L920V; L920V) | also measured
CN(C)c1cccc2c(S(=O)(=O)N[C@@H](CCC(=O)O)C(=O)N[C@@H](CC(N)=O)C(=O)N[C@@H](CCC(N)=O)C(=O)N[C@@H](CCCCN)C(=O)N[C@@H](CCC(=O)O)C(=O)N[C@@H](Cc3ccc(O)cc3)C(=O)N[C@@H](Cc3ccccc3)C(=O)N[C@@H](Cc3ccccc3)C(=O)O)cccc12 [Caspr4] (Dansyl-ENQKEYFF-OH) | 0.38 ± 0.10 kcal/mol | 0.36 ± 0.06 kcal/mol | -5.61 ± 0.04 kcal/mol | 76.5 ± 3.4 µM | -6.19 ± 0.02 kcal/mol | 28.9 ± 0.9 µM | -0.25 ± 0.04 kcal/mol | 0.49 ± 0.04 kcal/mol | 0.24 ± 0.02 kcal/mol | 18.3 ± 0.3 µM | -6.46 ± 0.01 kcal/mol | 5 fold | -0.02 ± 0.02 kcal/mol | 61 ± 4 µM | -5.74 ± 0.04 kcal/mol | 0.69 ± 0.04 kcal/mol | 3.4 ± 0.3 µM | 10.8 ± 0.6 µM | -6.77 ± 0.03 kcal/mol | -0.33 ± 0.04 kcal/mol | ΔGb ([7]; wild-type Tiam1 PDZ, ΔG = RT ln(Kd), T 298.15 K): -6.43 ± 0.01 kcal/mol; fold lower Kd for Tiam2 PDZ than for Tiam1 PDZ (Tiam2 PDZ domain; Tiam2 vs Tiam1 PDZ): ~6 fold; fold decrease in Kd vs wild-type Tiam1 PDZ (Tiam1 PDZ L920V; L920V): ~2 fold; Kd (Tiam1 PDZ K912E): 58.6 ± 4.1 µM; ΔGb (Tiam1 PDZ K912E; Tiam1 PDZ K912E): -5.77 ± 0.04 kcal/mol; ΔΔGb (Tiam1 PDZ K912E): 0.67 ± 0.04 kcal/mol; Kd (Tiam1 PDZ L911M): 14 ± 0.3 µM; ΔGb (Tiam1 PDZ L911M; Tiam1 PDZ L911M): -6.61 ± 0.01 kcal/mol; ΔΔGb (Tiam1 PDZ L911M): -0.18 ± 0.02 kcal/mol
C[C@H](NC(=O)[C@H](Cc1ccc(O)cc1)NC(=O)[C@H](Cc1ccc(O)cc1)NC(=O)[C@H](CCC(=O)O)NC(=O)[C@H](CCCCN)NC(=O)[C@H](CCCNC(=N)N)NC(=O)[C@H](CO)NC(=O)[C@H](CO)NS(=O)(=O)c1cccc2c(N(C)C)cccc12)C(=O)O [Model, reference compound] (Dansyl-SSRKEYYA-OH) |  |  |  |  |  |  |  |  |  |  |  |  |  |  |  |  | 24.1 ± 7.1 µM |  |  |  | 
CC(C)[C@H](NC(=O)[C@H](Cc1ccc(O)cc1)NC(=O)[C@H](Cc1ccc(O)cc1)NC(=O)[C@H](CCC(=O)O)NC(=O)[C@H](CCCCN)NC(=O)[C@H](CC(=O)O)NC(=O)[C@H](CCCCN)NC(=O)[C@H](CC(N)=O)NS(=O)(=O)c1cccc2c(N(C)C)cccc12)C(=O)O [Neurexin1] (Dansyl-NKDKEYYV-OH) |  |  | -5.15 ± 0.07 kcal/mol | 166 ± 12 µM | -4.90 ± 0.30 kcal/mol | 270 ± 150 µM |  |  | -1.30 ± 0.30 kcal/mol | 46 ± 2 µM | -5.91 ± 0.04 kcal/mol | 9 fold | -2.30 ± 0.10 kcal/mol |  |  |  | 5 ± 0.2 µM |  |  |  | ΔΔGb (Tiam1 PDZ L915F/L920V [1]): -1.58 ± 0.10 kcal/mol; Kd (Tiam1 PDZ L915F; Tiam1 PDZ L915F, fluorescence anisotropy, 25 °C): too weak to allow for reliable measurement; Kd (Tiam1 PDZ L920V; Tiam1 PDZ L920V, fluorescence anisotropy, 25 °C): too weak to allow for reliable measurement; Kd (Tiam1 PDZ K912E; Tiam1 PDZ K912E, fluorescence anisotropy, 25 °C): bound very weakly; Kd (Tiam1 PDZ L911M; Tiam1 PDZ L911M, fluorescence anisotropy, 25 °C): bound very weakly
C[C@H](NC(=O)[C@H](Cc1ccc(O)cc1)NC(=O)[C@H](Cc1ccccc1)NC(=O)[C@H](CCC(=O)O)NC(=O)[C@H](CCC(=O)O)NC(=O)[C@H](CCC(N)=O)NC(=O)[C@H](CCCCN)NC(=O)[C@@H](NS(=O)(=O)c1cccc2c(N(C)C)cccc12)[C@@H](C)O)C(=O)O [Syndecan1] (Dansyl-TKQEEFYA-OH) | 0.36 ± 0.13 kcal/mol | 0.96 ± 0.07 kcal/mol | -4.91 ± 0.08 kcal/mol | 250 ± 20 µM | -5.00 ± 0.10 kcal/mol | 211 ± 36 µM | 0.07 ± 0.13 kcal/mol | 1.13 ± 0.09 kcal/mol | 1.20 ± 0.10 kcal/mol | 122 ± 8 µM | -5.33 ± 0.04 kcal/mol |  | 0.89 ± 0.04 kcal/mol | 81 ± 7 µM | -5.58 ± 0.05 kcal/mol | 0.65 ± 0.06 kcal/mol | 200 ± 20 µM | 46 ± 3 µM | -5.92 ± 0.03 kcal/mol | 0.31 ± 0.04 kcal/mol | ΔΔGb (Tiam1 PDZ L915F/L920V [1]): 1.32 ± 0.09 kcal/mol; fold lower Kd than Tiam2 PDZ domain ([6]; QM vs Tiam2 PDZ): 1.6 fold; Kd (Tiam1 PDZ K912E): 140 ± 20 µM; ΔGb (Tiam1 PDZ K912E; Tiam1 PDZ K912E): -5.25 ± 0.08 kcal/mol; ΔΔGb (Tiam1 PDZ K912E): 0.98 ± 0.09 kcal/mol; Kd (Tiam1 PDZ L911M): 34.7 ± 0.7 µM; ΔGb (Tiam1 PDZ L911M; Tiam1 PDZ L911M): -6.08 ± 0.01 kcal/mol; ΔΔGb (Tiam1 PDZ L911M): 0.15 ± 0.02 kcal/mol
C[C@H](NC(=O)[C@H](CCCNC(=N)N)NC(=O)[C@H](Cc1ccc(O)cc1)NC(=O)[C@H](CCCNC(=N)N)NC(=O)[C@H](Cc1ccc(O)cc1)NC(=O)[C@H](C)NC(=O)[C@H](C)NC(=O)[C@H](Cc1ccc(O)cc1)NS(=O)(=O)c1cccc2c(N(C)C)cccc12)C(=O)O [Tiam1 peptide 1 (Group I)] (Dansyl-YAAYRYRA-OH) |  |  |  |  |  |  |  |  |  |  |  |  |  |  |  |  | 22.5 ± 1.1 µM |  |  |  | Kd [7]: > 250 µM
C[C@H](NC(=O)[C@H](Cc1c[nH]c2ccccc12)NC(=O)[C@H](Cc1ccc(O)cc1)NC(=O)[C@H](CCCCN)NC(=O)[C@H](CCC(=O)O)NC(=O)[C@H](C)NC(=O)[C@H](C)NC(=O)[C@H](Cc1ccc(O)cc1)NS(=O)(=O)c1cccc2c(N(C)C)cccc12)C(=O)O [Tiam1 peptide 2 (Group I)] (Dansyl-YAAEKYWA-OH) |  |  |  |  |  |  |  |  |  |  |  |  |  |  |  |  | 10.9 ± 0.4 µM |  |  |  | Kd [7]: 90.3 ± 8.3 µM
